This note sets out measurements from ChEMBL document CHEMBL4152384, “Pyrtriazoles, a Novel Class of Store-Operated Calcium Entry Modulators: Discovery, Biological Profiling, and in Vivo Proof-of-Concept Efficacy in Acute Pancreatitis” (J Med Chem, 2018).

Each structure is given as a SMILES string. Activity calls are given as the source filed them. No cut-off for these calls is given here.

Test [1] deals with Jurkat. In words: Induction of store-operated calcium entry in human Jurkat cells assessed as induction of store-operated calcium entry by measuring increase in slope at 0.3 to 10 uM preincubated for 30 mins followed by tBhQ-mediated Ca2+ depletion and Ca2+ re-addition to extracellular solution measured for 600 secs by Fluo-4 AM-based fluorometric assay relative to control. Format: cell-based.

The target in test [2] is T1, Short transient receptor potential channel 1 & 3/Stromal interaction molecule 1/Calcium release-activated calcium channel protein 1 (Homo sapiens) (UniProt Q96D31+Q13507+Q13586+P48995). The test is described as follows: Modulation of TRPC1/TRPC3/STIM1/Orai1 in HEK cells assessed as induction of store-operated calcium entry by measuring residual activity at 10 uM preincubated for 30 mins followed by tBhQ-mediated Ca2+ depletion and Ca2+ re-addition to extracellular solution measured for 600 secs by Fluo-4 AM-based fluorometric assay relative to control. Format: cell-based.
T1 sequence (P48995 whole entry partner): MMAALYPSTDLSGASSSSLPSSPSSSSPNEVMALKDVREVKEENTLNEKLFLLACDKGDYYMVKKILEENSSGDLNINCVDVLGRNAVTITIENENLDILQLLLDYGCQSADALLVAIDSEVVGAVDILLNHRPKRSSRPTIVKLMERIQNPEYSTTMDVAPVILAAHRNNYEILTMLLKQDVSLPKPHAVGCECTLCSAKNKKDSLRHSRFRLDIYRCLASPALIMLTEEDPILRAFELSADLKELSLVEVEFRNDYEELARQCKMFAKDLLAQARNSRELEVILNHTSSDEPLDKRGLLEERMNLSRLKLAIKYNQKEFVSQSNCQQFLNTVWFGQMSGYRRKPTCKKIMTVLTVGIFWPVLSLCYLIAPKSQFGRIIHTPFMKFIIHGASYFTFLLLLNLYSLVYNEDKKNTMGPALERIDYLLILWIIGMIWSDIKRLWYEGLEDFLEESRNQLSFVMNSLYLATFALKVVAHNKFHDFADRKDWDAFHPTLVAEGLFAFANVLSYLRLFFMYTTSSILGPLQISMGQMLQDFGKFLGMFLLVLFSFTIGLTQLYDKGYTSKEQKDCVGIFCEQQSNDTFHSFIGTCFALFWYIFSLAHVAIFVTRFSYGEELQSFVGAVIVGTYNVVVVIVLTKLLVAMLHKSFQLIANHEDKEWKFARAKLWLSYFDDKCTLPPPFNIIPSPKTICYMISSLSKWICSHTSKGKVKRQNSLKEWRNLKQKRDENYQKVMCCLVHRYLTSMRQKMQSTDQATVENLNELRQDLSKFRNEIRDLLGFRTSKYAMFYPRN
T1 sequence (Q13507 whole entry partner): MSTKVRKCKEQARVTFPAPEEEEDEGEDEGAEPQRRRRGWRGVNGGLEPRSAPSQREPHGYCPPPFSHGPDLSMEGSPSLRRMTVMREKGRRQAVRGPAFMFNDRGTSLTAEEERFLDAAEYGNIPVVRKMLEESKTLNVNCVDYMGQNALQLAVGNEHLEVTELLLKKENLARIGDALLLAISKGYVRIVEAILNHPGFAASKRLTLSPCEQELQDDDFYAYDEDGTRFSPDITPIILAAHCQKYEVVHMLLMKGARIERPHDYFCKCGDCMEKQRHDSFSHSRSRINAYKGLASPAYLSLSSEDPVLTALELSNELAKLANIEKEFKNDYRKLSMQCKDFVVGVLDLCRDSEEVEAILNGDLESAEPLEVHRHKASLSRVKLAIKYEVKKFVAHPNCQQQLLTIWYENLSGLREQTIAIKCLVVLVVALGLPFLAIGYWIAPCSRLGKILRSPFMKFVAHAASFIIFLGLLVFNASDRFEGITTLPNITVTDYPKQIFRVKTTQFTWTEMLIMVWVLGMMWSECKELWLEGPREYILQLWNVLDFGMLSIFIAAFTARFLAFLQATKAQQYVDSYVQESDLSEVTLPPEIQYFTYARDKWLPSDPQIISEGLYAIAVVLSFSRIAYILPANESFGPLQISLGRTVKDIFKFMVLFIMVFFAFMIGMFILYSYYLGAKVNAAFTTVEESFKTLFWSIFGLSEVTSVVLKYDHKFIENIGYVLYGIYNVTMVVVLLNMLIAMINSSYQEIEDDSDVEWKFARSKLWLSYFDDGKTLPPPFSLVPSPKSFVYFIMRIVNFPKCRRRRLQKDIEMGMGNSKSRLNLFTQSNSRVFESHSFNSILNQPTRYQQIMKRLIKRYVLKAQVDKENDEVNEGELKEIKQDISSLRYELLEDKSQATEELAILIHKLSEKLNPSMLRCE
T1 sequence (Q13586 23-685 partner limits assumed): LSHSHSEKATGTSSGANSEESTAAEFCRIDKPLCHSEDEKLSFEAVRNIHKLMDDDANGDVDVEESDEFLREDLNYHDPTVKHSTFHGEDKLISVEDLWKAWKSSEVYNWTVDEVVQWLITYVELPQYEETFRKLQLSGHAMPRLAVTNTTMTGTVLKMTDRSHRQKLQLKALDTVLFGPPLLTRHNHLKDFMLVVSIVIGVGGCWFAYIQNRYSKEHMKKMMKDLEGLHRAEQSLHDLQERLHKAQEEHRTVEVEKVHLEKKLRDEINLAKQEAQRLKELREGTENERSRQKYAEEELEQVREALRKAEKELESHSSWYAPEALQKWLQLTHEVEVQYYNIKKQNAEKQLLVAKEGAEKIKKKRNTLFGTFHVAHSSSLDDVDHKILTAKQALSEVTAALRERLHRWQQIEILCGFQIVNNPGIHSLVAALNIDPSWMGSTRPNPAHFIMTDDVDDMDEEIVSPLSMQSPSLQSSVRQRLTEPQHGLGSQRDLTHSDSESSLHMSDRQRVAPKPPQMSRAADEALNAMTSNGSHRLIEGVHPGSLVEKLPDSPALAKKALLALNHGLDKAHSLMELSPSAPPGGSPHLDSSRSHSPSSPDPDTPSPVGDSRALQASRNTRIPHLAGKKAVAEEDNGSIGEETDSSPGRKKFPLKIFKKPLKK
T1 sequence (Q96D31 whole entry): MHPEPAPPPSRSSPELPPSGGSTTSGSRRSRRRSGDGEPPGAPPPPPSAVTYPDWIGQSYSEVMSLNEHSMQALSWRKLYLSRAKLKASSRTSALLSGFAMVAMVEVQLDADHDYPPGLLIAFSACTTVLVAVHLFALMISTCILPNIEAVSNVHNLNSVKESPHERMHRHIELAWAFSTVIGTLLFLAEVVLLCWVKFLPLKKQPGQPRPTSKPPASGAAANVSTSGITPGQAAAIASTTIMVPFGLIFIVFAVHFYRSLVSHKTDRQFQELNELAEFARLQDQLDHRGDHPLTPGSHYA

Test [3] concerns the target Calcium release-activated calcium channel protein 1 (Mus musculus) (UniProt Q8BWG9). In words: Modulation of Orai1 in Stim1-/1 and Stim2-/- MEF cells assessed as induction of store-operated calcium entry by measuring residual activity at 10 uM preincubated for 30 mins followed by tBhQ-mediated Ca2+ depletion and Ca2+ re-addition to extracellular solution measured for 600 secs by Fluo-4 AM-based fluorometric assay relative to control. Format: cell-based.

In test [4] the test system is voltage-gated calcium channel (Mus musculus). In words: Antagonist activity at voltage-gated calcium channels in C57/BL6 mouse cerebellar granule cells assessed as inhibition of KCl-induced voltage dependent calcium entry at 10 uM by fura-2-based assay.
The target in test [5] is T2, ORAI1/STIM1 (Homo sapiens) (UniProt Q96D31+Q13586). In words: Modulation of Orai1/STIM1 (unknown origin) expressed in HEK cells assessed as potentiation of store-operated calcium currents in presence of 20 mM BAPTA by patch clamp assay relative to control. It is filed as cell-based. The method, boiled down:
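Whole-cell ISOC recorded in Hek cells stably overexpressing Orai1 and transiently expressing STIM1; internal solution strongly buffered with 20 mM BAPTA; compound at 10 μM versus untreated control.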
On the technique in general: Patch clamp records ionic current or voltage across a cell membrane.

For test [6], the target named is Transient receptor potential cation channel subfamily V member 1 (Homo sapiens) (UniProt Q8NER1). In words: Antagonist activity at TRPV1 (unknown origin) expressed in HEK cells assessed as inhibition of capsaicin-induced calcium increase at 10 uM by fura-2-based assay. Format: cell-based. The method, boiled down:
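TRPV1-overexpressing Hek cells; calcium rise evoked by capsaicin (100 nM), test compounds at 10 μM; peak amplitude read out; mean ± SEM of 600 cells from 30 plates on four separate experimental days.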

Test [7] concerns Jurkat. In words: Induction of store-operated calcium entry in human Jurkat cells assessed as induction of store-operated calcium entry by measuring residual activity at 10 uM preincubated for 30 mins followed by tBhQ-mediated Ca2+ depletion and Ca2+ re-addition to extracellular solution measured for 600 secs by Fluo-4 AM-based fluorometric assay relative to control. It is filed as cell-based.

The species named for the next test is Homo sapiens. The test is described as follows: Modulation of Orai1/STIM1 (unknown origin) expressed in HEK cells assessed as potentiation of store-operated calcium currents by measuring reduction in time constant of channel activation in presence of 20 mM BAPTA and 150 nM Ca2+ containing internal solution by patch clamp assay relative to control. Format: cell-based.

Test [8] has as its target T2, ORAI1/STIM1 (Homo sapiens). In words: Modulation of Orai1/STIM1 (unknown origin) expressed in HEK cells assessed as potentiation of store-operated calcium currents in presence of 20 mM BAPTA and 150 nM Ca2+ containing internal solution by patch clamp assay relative to control. Format: cell-based.
The subject of test [9] is Jurkat. The test is described as follows: Induction of store-operated calcium entry in human Jurkat cells assessed as induction of store-operated calcium entry at 10 uM preincubated for 30 mins followed by tBhQ-mediated Ca2+ depletion and Ca2+ re-addition to extracellular solution measured for 800 secs by Fluo-4 AM-based fluorometric assay relative to control. It is filed as cell-based.

The subject of test [10] is Jurkat. In words: Induction of store-operated calcium entry in human Jurkat cells assessed as induction of store-operated calcium entry by measuring increase in AUC of calcium entry at 0.3 to 10 uM preincubated for 30 mins followed by tBhQ-mediated Ca2+ depletion and Ca2+ re-addition to extracellular solution measured for 600 secs by Fluo-4 AM-based fluorometric assay relative to control. It is filed as cell-based.

Test [11] has as its target T1, Short transient receptor potential channel 1 & 3/Stromal interaction molecule 1/Calcium release-activated calcium channel protein 1 (Homo sapiens). In words: Modulation of TRPC1/TRPC3/STIM1/Orai1 in HEK cells assessed as induction of store-operated calcium entry at 10 uM preincubated for 30 mins followed by tBhQ-mediated Ca2+ depletion and Ca2+ re-addition to extracellular solution measured for 800 secs by Fluo-4 AM-based fluorometric assay relative to control. Format: cell-based.

Test [12] shares this target. The test is described as follows: Modulation of TRPC1/TRPC3/STIM1/Orai1 in HEK cells assessed as induction of store-operated calcium entry by measuring increase in AUC of calcium entry at 0.3 to 10 uM preincubated for 30 mins followed by tBhQ-mediated Ca2+ depletion and Ca2+ re-addition to extracellular solution measured for 600 secs by Fluo-4 AM-based fluorometric assay relative to control. It is filed as cell-based.

For test [13], the target named is T3, Stromal interaction molecule 1 & 2/Calcium release-activated calcium channel protein 1 (Mus musculus) (UniProt Q8BWG9+P70302+P83093). In words: Modulation of STIM1/STIM2/Orai1 in mouse BV2 cells assessed as induction of store-operated calcium entry by measuring increase in AUC of calcium entry at 0.3 to 10 uM preincubated for 30 mins followed by tBhQ-mediated Ca2+ depletion and Ca2+ re-addition to extracellular solution measured for 600 secs by Fluo-4 AM-based fluorometric assay relative to control. It is filed as cell-based.

The target in test [14] is T1, Short transient receptor potential channel 1 & 3/Stromal interaction molecule 1/Calcium release-activated calcium channel protein 1 (Homo sapiens). The test is described as follows: Modulation of TRPC1/TRPC3/STIM1/Orai1 in HEK cells assessed as induction of store-operated calcium entry by measuring increase in slope at 0.3 to 10 uM preincubated for 30 mins followed by tBhQ-mediated Ca2+ depletion and Ca2+ re-addition to extracellular solution measured for 600 secs by Fluo-4 AM-based fluorometric assay relative to control. It is filed as cell-based.

Test [15] deals with voltage-gated calcium channel (Mus musculus). The test is described as follows: Antagonist activity at voltage-gated calcium channels in C57/BL6 mouse cerebellar granule cells assessed as inhibition of KCl-induced voltage dependent calcium entry at 10 uM by fura-2-based assay. This is another data set of the same source.
Test [16] addresses T3, Stromal interaction molecule 1 & 2/Calcium release-activated calcium channel protein 1 (Mus musculus). In words: Modulation of STIM1/STIM2/Orai1 in mouse BV2 cells assessed as induction of store-operated calcium entry by measuring residual activity at 10 uM preincubated for 30 mins followed by tBhQ-mediated Ca2+ depletion and Ca2+ re-addition to extracellular solution measured for 600 secs by Fluo-4 AM-based fluorometric assay relative to control. It is filed as cell-based.

Test [17] has the same target. In words: Modulation of STIM1/STIM2/Orai1 in mouse BV2 cells assessed as induction of store-operated calcium entry by measuring increase in peak amplitude at 0.3 to 10 uM preincubated for 30 mins followed by tBhQ-mediated Ca2+ depletion and Ca2+ re-addition to extracellular solution measured for 600 secs by Fluo-4 AM-based fluorometric assay relative to control. It is filed as cell-based.

T2 sequence (Q13586 23-685 partner limits assumed): as the sequence (Q13586 23-685 partner limits assumed) above
T2 sequence (Q96D31 whole entry): as the sequence (Q96D31 whole entry) above
Transient receptor potential cation channel subfamily V member 1 (Homo sapiens), sequence (Q8NER1 whole entry): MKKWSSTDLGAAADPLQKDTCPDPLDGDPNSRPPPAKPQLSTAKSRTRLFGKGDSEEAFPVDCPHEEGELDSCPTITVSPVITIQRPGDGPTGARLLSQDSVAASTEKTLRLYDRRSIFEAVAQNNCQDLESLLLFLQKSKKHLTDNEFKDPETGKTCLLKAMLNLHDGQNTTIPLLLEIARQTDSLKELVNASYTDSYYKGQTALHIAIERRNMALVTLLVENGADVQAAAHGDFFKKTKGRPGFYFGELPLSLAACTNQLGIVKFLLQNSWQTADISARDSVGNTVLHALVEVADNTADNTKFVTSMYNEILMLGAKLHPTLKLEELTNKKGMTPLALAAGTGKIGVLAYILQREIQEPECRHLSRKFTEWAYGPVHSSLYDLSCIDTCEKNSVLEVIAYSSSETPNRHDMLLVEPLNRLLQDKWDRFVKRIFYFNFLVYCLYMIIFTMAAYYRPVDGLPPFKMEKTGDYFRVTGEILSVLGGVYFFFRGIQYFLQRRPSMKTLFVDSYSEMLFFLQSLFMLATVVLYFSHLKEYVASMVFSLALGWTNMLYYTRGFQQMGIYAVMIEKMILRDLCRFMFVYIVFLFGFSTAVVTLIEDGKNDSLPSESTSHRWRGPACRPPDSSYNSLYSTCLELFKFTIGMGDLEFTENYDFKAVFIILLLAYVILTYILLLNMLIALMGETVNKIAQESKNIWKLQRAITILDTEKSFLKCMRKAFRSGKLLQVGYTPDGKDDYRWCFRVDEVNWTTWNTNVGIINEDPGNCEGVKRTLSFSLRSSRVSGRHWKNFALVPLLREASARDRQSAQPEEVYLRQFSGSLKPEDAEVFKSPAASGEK
Calcium release-activated calcium channel protein 1 (Mus musculus), sequence (Q8BWG9 whole entry): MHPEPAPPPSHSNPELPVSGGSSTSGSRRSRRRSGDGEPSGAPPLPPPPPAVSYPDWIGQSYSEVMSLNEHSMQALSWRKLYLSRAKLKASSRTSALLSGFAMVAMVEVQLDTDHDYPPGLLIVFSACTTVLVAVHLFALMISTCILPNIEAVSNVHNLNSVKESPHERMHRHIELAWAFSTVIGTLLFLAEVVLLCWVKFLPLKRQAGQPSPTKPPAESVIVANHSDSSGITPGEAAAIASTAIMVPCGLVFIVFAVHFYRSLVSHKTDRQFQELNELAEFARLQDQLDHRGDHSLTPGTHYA

As to `O=C(O)c1ccc(-c2cn(-c3ccc(-n4nc(C(F)(F)F)cc4C(F)(F)F)cc3)nn2)cc1`, the outcome (in the test on Jurkat [1]; in [3]; in test [5]; in the test filed under Homo sapiens; with Jurkat [9]; in the test on Jurkat [10]) was Active. Further, the outcome in test [11], in test [12], in [13], in [14] and in test [17] was Active. Further, the results for the Activity (in test [2]; in the test with Jurkat [7]; in test [16]) were 213%, 236% and 198%, respectively. The inhibition result in test [4], in test [6] and in [15] was “inactive” throughout. In addition, the outcome in test [8] was inactive.
